# Legend:
# [1] = system: T1, Chromatin remodeling regulator CECR2 (Homo sapiens), Q9BXF3 [Y520I]; assay: Binding affinity to CECR2 Y520I mutant (unknown origin) assessed as change in melting temperature at 10 uM by SYPRO red dye based differential scanning fluorimetry
# T1 sequence (whole entry): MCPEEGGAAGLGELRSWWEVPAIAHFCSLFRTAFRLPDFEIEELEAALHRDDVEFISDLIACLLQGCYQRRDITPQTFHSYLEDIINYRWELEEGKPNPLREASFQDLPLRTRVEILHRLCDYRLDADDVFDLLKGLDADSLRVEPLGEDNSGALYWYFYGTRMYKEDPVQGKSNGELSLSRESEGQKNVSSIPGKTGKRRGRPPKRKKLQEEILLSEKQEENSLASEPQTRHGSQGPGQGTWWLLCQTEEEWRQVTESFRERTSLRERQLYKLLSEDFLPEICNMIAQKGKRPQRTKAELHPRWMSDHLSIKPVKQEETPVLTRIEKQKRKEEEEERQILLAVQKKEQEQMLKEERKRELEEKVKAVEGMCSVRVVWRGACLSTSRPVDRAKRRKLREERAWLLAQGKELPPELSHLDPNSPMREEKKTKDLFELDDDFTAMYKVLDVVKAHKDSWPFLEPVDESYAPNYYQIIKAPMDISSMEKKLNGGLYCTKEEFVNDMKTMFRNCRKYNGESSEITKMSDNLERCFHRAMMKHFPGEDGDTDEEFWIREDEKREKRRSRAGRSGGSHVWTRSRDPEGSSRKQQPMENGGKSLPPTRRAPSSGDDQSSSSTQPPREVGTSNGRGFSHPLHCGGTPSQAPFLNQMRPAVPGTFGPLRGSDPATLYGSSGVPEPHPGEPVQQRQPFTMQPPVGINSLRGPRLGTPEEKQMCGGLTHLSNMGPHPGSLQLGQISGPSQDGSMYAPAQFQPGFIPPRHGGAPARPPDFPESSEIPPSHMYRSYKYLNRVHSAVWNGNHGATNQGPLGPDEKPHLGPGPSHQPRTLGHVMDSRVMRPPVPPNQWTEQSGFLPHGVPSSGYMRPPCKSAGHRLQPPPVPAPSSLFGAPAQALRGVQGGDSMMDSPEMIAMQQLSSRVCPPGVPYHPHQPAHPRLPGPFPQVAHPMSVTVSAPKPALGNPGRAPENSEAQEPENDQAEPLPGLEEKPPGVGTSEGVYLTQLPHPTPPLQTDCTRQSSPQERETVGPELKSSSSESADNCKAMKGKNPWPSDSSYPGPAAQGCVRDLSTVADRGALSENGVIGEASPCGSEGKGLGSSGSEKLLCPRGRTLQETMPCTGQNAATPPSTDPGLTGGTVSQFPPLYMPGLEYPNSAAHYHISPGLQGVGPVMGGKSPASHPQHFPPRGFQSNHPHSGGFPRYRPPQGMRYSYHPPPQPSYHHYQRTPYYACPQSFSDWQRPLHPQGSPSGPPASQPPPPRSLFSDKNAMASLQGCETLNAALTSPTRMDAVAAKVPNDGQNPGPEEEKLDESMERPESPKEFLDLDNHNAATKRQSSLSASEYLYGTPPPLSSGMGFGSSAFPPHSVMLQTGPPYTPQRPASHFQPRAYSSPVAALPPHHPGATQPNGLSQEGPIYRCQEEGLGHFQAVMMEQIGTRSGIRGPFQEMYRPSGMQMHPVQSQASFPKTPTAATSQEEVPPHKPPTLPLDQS
# How it was run: (§1)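 Differential scanning fluorimetry: aggregate removed by centrifugation, then bromodomain at 4 µM final with 10X SYPRO Red, 10 µM compound and 0.2% DMSO in 20 mM HEPES pH 7.7, 100 mM NaCl. Heated 25 to 95 °C, fluorescence read at 1 °C steps. Apparent Tm taken from melt curves; mean of at least five wells for CECR2.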
# Peregrin = biological target: T2, Peregrin (Homo sapiens, UniProt P55201); assay: Displacement of biotinylated JQ1 analog from recombinant His-tagged BRPF1 (unknown origin) incubated for 10 mins by TR-FRET assay
# T2 sequence (P55201 whole entry): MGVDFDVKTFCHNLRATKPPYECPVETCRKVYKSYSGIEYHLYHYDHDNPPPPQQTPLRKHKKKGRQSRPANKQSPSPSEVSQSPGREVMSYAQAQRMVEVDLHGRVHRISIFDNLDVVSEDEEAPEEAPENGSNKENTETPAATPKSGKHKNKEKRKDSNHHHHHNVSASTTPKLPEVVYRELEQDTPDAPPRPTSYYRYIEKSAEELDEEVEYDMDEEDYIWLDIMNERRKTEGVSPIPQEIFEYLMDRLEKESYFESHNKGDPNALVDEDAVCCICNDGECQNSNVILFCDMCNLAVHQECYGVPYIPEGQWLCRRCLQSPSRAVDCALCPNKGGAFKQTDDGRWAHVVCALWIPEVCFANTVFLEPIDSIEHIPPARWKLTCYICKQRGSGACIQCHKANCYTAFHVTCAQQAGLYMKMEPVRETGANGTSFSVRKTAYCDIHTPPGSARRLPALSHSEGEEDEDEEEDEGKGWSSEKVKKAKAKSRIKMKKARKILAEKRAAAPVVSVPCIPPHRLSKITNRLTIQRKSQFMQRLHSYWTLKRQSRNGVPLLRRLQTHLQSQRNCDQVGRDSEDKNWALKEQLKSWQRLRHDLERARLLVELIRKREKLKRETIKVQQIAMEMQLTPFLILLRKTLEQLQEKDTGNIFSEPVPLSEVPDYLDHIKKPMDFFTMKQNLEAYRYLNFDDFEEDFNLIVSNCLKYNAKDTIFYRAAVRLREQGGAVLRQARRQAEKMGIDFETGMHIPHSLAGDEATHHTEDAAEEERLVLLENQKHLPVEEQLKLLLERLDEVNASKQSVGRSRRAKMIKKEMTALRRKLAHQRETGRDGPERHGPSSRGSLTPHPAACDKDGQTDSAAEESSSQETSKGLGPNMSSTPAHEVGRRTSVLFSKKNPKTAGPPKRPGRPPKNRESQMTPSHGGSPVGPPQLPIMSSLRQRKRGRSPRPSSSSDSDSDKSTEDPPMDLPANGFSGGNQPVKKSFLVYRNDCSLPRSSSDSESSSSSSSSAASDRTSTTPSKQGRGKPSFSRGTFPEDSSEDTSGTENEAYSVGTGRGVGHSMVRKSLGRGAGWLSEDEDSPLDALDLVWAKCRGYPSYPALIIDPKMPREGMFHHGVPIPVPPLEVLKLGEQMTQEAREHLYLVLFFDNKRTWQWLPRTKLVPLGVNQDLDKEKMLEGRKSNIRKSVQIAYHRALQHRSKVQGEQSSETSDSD
# How it was run: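 Bromodomain, then biotinylated ligand, each added with 10 min incubation. Anti-His europium (0.2 nM) plus streptavidin-APC followed for 40 min. 10-point titrations in duplicate, at least 2 independent runs.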
# [2] = biological target: Chromatin remodeling regulator CECR2 (Homo sapiens, UniProt Q9BXF3); assay: Binding affinity to wild type CECR2 (unknown origin) assessed as change in melting temperature at 10 uM by SYPRO red dye based differential scanning fluorimetry; how it was run: as §1
# Chain of Chromatin remodeling regulator CECR2 (Q9BXF3 whole entry, looked up): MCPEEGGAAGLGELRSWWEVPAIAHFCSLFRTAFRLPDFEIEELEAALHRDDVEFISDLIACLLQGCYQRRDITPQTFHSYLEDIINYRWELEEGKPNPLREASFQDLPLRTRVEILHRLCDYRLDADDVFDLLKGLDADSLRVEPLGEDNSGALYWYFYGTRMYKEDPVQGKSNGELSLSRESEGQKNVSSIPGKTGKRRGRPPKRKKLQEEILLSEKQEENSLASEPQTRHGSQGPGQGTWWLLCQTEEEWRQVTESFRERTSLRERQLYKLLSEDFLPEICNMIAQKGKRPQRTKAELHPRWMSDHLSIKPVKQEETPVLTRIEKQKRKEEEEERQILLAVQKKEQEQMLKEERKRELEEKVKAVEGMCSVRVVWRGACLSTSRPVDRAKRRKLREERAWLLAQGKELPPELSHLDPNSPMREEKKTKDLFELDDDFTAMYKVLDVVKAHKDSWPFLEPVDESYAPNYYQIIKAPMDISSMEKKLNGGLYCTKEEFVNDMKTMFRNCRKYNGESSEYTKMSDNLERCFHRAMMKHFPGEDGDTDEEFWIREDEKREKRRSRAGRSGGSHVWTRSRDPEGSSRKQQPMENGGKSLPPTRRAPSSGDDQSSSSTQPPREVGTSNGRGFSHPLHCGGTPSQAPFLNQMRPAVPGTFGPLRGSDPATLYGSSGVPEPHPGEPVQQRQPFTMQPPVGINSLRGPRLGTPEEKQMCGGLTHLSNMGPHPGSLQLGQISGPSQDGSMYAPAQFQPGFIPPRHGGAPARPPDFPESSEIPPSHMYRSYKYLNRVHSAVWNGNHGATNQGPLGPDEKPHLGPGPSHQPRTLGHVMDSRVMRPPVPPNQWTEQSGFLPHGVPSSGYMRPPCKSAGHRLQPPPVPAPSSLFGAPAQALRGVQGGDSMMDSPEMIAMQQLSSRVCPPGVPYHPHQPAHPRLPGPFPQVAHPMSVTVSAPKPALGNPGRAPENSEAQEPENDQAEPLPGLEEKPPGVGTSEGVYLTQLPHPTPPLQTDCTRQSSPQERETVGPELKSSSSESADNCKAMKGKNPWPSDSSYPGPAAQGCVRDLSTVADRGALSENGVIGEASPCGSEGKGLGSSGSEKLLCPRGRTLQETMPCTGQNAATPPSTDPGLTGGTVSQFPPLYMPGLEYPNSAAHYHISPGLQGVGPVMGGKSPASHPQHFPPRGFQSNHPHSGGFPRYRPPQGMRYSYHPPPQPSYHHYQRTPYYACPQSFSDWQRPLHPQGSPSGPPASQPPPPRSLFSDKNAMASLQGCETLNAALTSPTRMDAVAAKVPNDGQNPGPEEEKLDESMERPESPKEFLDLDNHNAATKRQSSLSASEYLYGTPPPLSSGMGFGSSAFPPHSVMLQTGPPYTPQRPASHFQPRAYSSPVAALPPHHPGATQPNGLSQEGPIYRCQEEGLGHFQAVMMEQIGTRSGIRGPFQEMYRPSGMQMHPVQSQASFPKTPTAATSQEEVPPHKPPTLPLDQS
ΔTm [1] [°C],IC50 (Peregrin) [nM],ΔTm [2] [°C],SMILES
3,1500,6,CN(C)C(=O)c1cccc(-c2cn(C)c(=O)c3[nH]ccc23)c1
-1,> 20000,6,C=CCn1cc(-c2cccc(C(=O)N(C)C)c2)c2cc[nH]c2c1=O
